Compounds with a hit are over-represented: about 11% of the library has one in this group of screens.
WT yeast gro inh – growth inhibition of WT strain, primary screen, mitochondrial fusion inhibitor project, WT and mutant strains, chemical genetic. mitochondrial fusion phenotypic screen. inhibition, % at 10 µM. hit rate 2.1% among 190,000. AID 1362, 2008; in the data active = inhibition above about 58%; tested in S. cerevisiae
Diaph act CS – compounds boosting diaphorase resazurin reduction – biochemical, uHTS, resorufin fluorescence, counter-screen for diaphorase-coupled primary assays, primary screen; hit rate 0.005% among 190,000; Diaphorase/resazurin coupled assay, 16 min; active compounds read high; 1 = vehicle wells, 0 = NADH-free wells; activation factor at 20 µM;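 active = diaphorase activity raised at least twofold by the compound at 20 µM; inactive = activation factor below 2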
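Test system: Clostridium kluyveri diaphorase, purified enzyme; input: enzyme 0.07 U/mL final; buffer or medium: 50 mM HEPES pH 7.4 with 4.542 mM MgCl2, 0.005% Tween 20; also added: 0.114 mM NADH and 0.1 mM resazurin, final amounts; schedule: 16 min enzyme reaction, ambient temperature; technique: fluorescence of resorufin, 544 nm excitation, 590 nm emission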
G6PDH CS – L. mesenteroides G6PDH inhibitors, counter-screen for G6PDH-coupled screening assays, biochemical, Leuconostoc mesenteroides enzyme; Purified L. mesenteroides G6PDH, diaphorase/resazurin coupled fluorescence, 45 min; inhibition, % at 5 µM; hit rate 0.12% among 200,000; AID 1020, 2008
Lmaj promast – Leishmania major promastigote growth inhibition, primary screen; Leishmania major promastigotes, resazurin fluorescence viability; inhibition, % at 10 µM; hit rate 9% among 200,000;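 also: promastigotes grown with compound for 44 hours at 28 °C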
Diaphorase inh – diaphorase inhibitors and chemical oxidizers, primary screen, counter-screen for diaphorase-coupled primary assays, biochemical, uHTS, resorufin fluorescence. diaphorase resazurin-to-resorufin fluorescence, NADH, 16 min; bacterial (C. kluyveri) enzyme, not human. hit rate 0.69% among 190,000. AID 1217, 2008. inhibition, % at 20 µM;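 active = primary screen inhibition at 20 µM above a set limit, cut at about 50% in these data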
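Test system: diaphorase enzyme from Clostridium kluyveri; amount: diaphorase at 0.14 U/mL in enzyme working solution; detection: fluorescence of resorufin formed from resazurin, Ex 544/Em 590 nm; times: reaction incubation of 16 min at room temperature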
Numbers stand for hits. Rule as the data show it, unless noted: active = inhibition above about 50%; inactive = the rest.

`O=S(=O)(c1ccc(OCC(O)CN2CCCCC2)cc1)N1CCOCC1` (configuration not stated) gave WT yeast gro inh inactive, Diaph act CS inactive, G6PDH CS inactive, Lmaj promast inactive and Diaphorase inh inactive.
Screening O=[N+]([O-])c1cc(-c2ccn[nH]2)ccc1Cl returned WT yeast gro inh inactive, Diaph act CS inactive, G6PDH CS inactive, Lmaj promast inactive and Diaphorase inh inactive.
`CCOc1cc2c3c(c1)C1(C(=O)N3C(C)(C)C=C2C)C(C#N)=C(N)Oc2cc(O)ccc21` (configuration not stated) gave WT yeast gro inh inactive, Diaph act CS inactive, G6PDH CS inactive, Lmaj promast inactive and Diaphorase inh inactive.
For Cc1ccc(C(=O)OCCc2c(C)[nH]n(-c3ccccc3)c2=O)cc1 the results were WT yeast gro inh inactive, Diaph act CS inactive, G6PDH CS inactive, Lmaj promast inactive and Diaphorase inh inactive.
Cc1cc(C(=O)N/N=C/c2cc(N=Nc3ccccc3)ccc2O)n[nH]1 was read as WT yeast gro inh inactive, Diaph act CS inactive, G6PDH CS inactive, Lmaj promast 99.5 and Diaphorase inh inactive.
Cn1c(=O)c2c(nc(NCCCN3CCOCC3)n2Cc2cccc(Cl)c2)n(C)c1=O was read as Diaph act CS inactive, G6PDH CS inactive, Lmaj promast 98 and Diaphorase inh inactive.
Cc1cccc(Nc2nc(N)c([N+](=O)[O-])c(N3CCCC(C)C3)n2)c1 (configuration not stated) was read as WT yeast gro inh 93.3, Diaph act CS inactive, G6PDH CS inactive, Lmaj promast inactive and Diaphorase inh inactive.
Screening Oc1ccc2ccccc2c1/C=N/Nc1ccccc1 returned WT yeast gro inh inactive, Diaph act CS inactive, G6PDH CS inactive, Lmaj promast inactive and Diaphorase inh inactive.
`CC(=O)Oc1ccc(Cn2cnc3cc4ccccc4cc32)cc1` gave WT yeast gro inh inactive, Diaph act CS inactive, G6PDH CS inactive, Lmaj promast 58 and Diaphorase inh inactive.
Screening O=C(Nc1ccccc1)C1=C[C@@H](c2ccccc2)C[C@@H](OCc2ccc(CO)cc2)O1 returned WT yeast gro inh inactive, Diaph act CS inactive, G6PDH CS inactive, Lmaj promast inactive and Diaphorase inh inactive.
For Nc1cc(S(=O)(=O)N2CCCCC2)ccc1Oc1ccc(Cl)cc1 the results were WT yeast gro inh inactive, Diaph act CS inactive, G6PDH CS inactive, Lmaj promast inactive and Diaphorase inh inactive.
`CCCN(CCC)S(=O)(=O)c1ccc(NC(=O)COc2ccccc2)cc1` gave WT yeast gro inh inactive, Diaph act CS inactive, G6PDH CS inactive, Lmaj promast 97.9 and Diaphorase inh inactive.
For Cc1cc(NC(=O)/C=C/C(=O)N(CC(=O)NC2CCCC2)c2cccc3ccccc23)no1 the results were WT yeast gro inh inactive, Diaph act CS inactive, G6PDH CS inactive, Lmaj promast 96 and Diaphorase inh inactive.
`Cc1noc(C)c1S(=O)(=O)N1CCC(C(=O)Nc2ccc(OC(F)(F)F)cc2)CC1` gave WT yeast gro inh inactive, Diaph act CS inactive, G6PDH CS inactive, Lmaj promast 99.6 and Diaphorase inh inactive.
For Cc1nn(-c2ccccc2)c(C)c1NC(=O)c1ccc(S(=O)(=O)N2CCCC2)cc1 the results were WT yeast gro inh 73.7, Diaph act CS inactive, G6PDH CS inactive, Lmaj promast inactive and Diaphorase inh inactive.
For COc1ccc(CC(=O)N2CC(C)CC(C)C2)cc1 (configuration not stated) the results were WT yeast gro inh inactive, Diaph act CS inactive, G6PDH CS inactive, Lmaj promast inactive and Diaphorase inh inactive.
For CCNC(=O)c1cc2c(=O)n3cccc(C)c3nc2n(CCc2ccccc2)c1=N the results were WT yeast gro inh inactive, Diaph act CS inactive, G6PDH CS inactive, Lmaj promast inactive and Diaphorase inh inactive.
CCc1nnc(NC(=O)Nc2ccccc2OC)s1 was read as WT yeast gro inh 59, Diaph act CS inactive, G6PDH CS inactive, Lmaj promast inactive and Diaphorase inh inactive.
For CCCCN(CCCC)S(=O)(=O)c1ccc(NC(=O)Cc2cccs2)cc1 the results were WT yeast gro inh inactive, Diaph act CS inactive, G6PDH CS inactive, Lmaj promast inactive and Diaphorase inh inactive.
For Cc1ccc(S(=O)(=O)Nc2cc(C(=O)NCCN3CCCC3)ccc2N2CCCCC2)cc1 the results were WT yeast gro inh inactive, Diaph act CS inactive, G6PDH CS inactive, Lmaj promast 99 and Diaphorase inh inactive.
For CN(c1cccc(NC(=O)CN(c2ccc(Cl)c(Cl)c2)S(=O)(=O)c2ccccc2)c1)S(C)(=O)=O the results were WT yeast gro inh inactive, Diaph act CS inactive, G6PDH CS inactive, Lmaj promast inactive and Diaphorase inh inactive.
COC(=O)c1c(NC(NC(=O)c2ccccc2)(C(F)(F)F)C(F)(F)F)sc2c1CCN(C)C2 was read as WT yeast gro inh inactive, Diaph act CS inactive, G6PDH CS inactive, Lmaj promast inactive and Diaphorase inh inactive.
For O=C(N/N=C/c1ccco1)c1cccc(N2CCCC2=O)c1 the results were WT yeast gro inh inactive, Diaph act CS inactive, G6PDH CS inactive, Lmaj promast inactive and Diaphorase inh inactive.
`COc1cccc(N(C(=O)CCl)C(C(=O)NCCc2ccccc2)c2cccs2)c1` (configuration not stated) gave WT yeast gro inh inactive, Diaph act CS inactive, G6PDH CS inactive, Lmaj promast 100 and Diaphorase inh inactive.
O=C1C(c2ccncc2)N(CCC2=CCCCC2)C(=O)CN1C1CCCCC1 (configuration not stated) was read as WT yeast gro inh inactive, Diaph act CS inactive, G6PDH CS inactive, Lmaj promast inactive and Diaphorase inh inactive.
`Brc1ccc(-c2cn3c(n2)CCc2ccc4cccnc4c2-3)cc1` gave WT yeast gro inh inactive, Diaph act CS inactive, G6PDH CS inactive, Lmaj promast 100 and Diaphorase inh inactive.
For O=C(CN1C(=O)/C(=C2\SC(=S)N(C3CCS(=O)(=O)C3)C2=O)c2ccccc21)Nc1ccccc1 (configuration not stated) the results were WT yeast gro inh inactive, Diaph act CS inactive, G6PDH CS inactive, Lmaj promast 91.3 and Diaphorase inh inactive.
For Cc1ncc([N+](=O)[O-])n1Cc1cccc(F)c1 the results were WT yeast gro inh inactive, Diaph act CS inactive, G6PDH CS inactive, Lmaj promast 85.2 and Diaphorase inh inactive.
`CCOc1ccc(/C=N/Nc2ccccn2)cc1` gave WT yeast gro inh inactive, Diaph act CS inactive, G6PDH CS inactive, Lmaj promast inactive and Diaphorase inh inactive.

Compound activity deposited in PubChem by several laboratories.
